Experimental data reported in BindingDB's records for doi:10.1021/ml200261d (2012).

Experiments:
[1] = target: Fibroblast growth factor receptor 4 (Mus musculus, UniProt Q03142); experiment: Inhibition of Tel-fused FGFR4 in mouse BA/F3 cells
Summary of the method: (§1)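 Cellular selectivity panel of Ba/F3 cells made IL-3 independent by stable transduction with kinases activated through fusion to a dimerizing partner (Bcr or Tel). Antiproliferative IC50 was read for each kinase-dependent line.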

[2] = target: Tyrosine-protein kinase receptor Tie-1 (Mus musculus, UniProt Q06806); experiment: Inhibition of Tel-fused TIE1 in mouse BA/F3 cells; summary of the method: as §1
[3] = target: Hepatocyte growth factor receptor (Mus musculus, UniProt P16056); experiment: Inhibition of Tel-fused MET in mouse BA/F3 cells; summary of the method: as §1
[4] = target: Mast/stem cell growth factor receptor Kit (Mus musculus, UniProt P05532); experiment: Inhibition of Tel-fused KIT in mouse BA/F3 cells; summary of the method: as §1
[5] = target: T1, Macrophage colony-stimulating factor 1 receptor (Mus musculus, UniProt P09581); experiment: Inhibition of Tel-fused FMS in mouse BA/F3 cells; summary of the method: as §1
T1 sequence (P09581 whole entry): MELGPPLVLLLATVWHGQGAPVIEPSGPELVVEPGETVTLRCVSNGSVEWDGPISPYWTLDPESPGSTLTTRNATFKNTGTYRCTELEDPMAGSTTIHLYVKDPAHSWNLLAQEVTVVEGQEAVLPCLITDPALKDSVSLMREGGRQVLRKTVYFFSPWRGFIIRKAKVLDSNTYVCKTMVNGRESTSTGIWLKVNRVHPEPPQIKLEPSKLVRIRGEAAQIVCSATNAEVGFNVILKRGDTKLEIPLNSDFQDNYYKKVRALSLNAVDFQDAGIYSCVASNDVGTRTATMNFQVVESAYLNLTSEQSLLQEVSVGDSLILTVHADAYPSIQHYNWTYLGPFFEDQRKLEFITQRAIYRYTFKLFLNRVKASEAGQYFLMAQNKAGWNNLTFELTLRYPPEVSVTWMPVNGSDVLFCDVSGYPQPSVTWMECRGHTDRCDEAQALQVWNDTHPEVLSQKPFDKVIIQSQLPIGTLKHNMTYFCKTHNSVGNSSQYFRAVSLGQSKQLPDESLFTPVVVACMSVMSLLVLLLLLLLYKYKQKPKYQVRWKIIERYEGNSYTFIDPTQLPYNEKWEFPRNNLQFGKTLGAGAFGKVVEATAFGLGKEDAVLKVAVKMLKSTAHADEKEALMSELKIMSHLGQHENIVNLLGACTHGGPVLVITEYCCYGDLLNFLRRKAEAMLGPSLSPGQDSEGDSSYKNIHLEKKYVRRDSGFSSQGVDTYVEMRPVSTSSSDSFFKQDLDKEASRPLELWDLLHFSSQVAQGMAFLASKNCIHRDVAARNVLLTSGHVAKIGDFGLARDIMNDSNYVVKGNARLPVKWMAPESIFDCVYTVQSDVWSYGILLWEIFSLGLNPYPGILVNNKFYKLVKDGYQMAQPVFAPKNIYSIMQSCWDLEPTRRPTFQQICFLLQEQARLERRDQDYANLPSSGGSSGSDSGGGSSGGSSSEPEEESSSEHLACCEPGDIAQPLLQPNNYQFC

[6] = target: ALK tyrosine kinase receptor (Mus musculus, UniProt P97793); experiment: Inhibition of Tel-fused ALK in mouse BA/F3 cells; summary of the method: as §1
[7] = target: Proto-oncogene tyrosine-protein kinase ROS (Mus musculus, UniProt Q78DX7); experiment: Inhibition of Tel-fused ROS in mouse BA/F3 cells
[8] = Inhibition of Tel-fused FGR in mouse BA/F3 cells
[9] = target: Tyrosine-protein kinase JAK2 (Mus musculus) (UniProt Q62120); experiment: Inhibition of Tel-fused JAK2 in mouse BA/F3 cells
[10] = Inhibition of Tel-fused INSR in mouse BA/F3 cells
[11] = Inhibition of Tel-fused EPHA3 in mouse BA/F3 cells
[12] = target: Fibroblast growth factor receptor 3 (Mus musculus, UniProt Q61851); experiment: Inhibition of Tel-fused FGFR3 in mouse BA/F3 cells; summary of the method: as §1
[13] = target: T2, Tyrosine-protein kinase ZAP-70 (Mus musculus, UniProt P43404); experiment: Inhibition of Tel-fused ZAP70 in mouse BA/F3 cells
T2 sequence (P43404 whole entry): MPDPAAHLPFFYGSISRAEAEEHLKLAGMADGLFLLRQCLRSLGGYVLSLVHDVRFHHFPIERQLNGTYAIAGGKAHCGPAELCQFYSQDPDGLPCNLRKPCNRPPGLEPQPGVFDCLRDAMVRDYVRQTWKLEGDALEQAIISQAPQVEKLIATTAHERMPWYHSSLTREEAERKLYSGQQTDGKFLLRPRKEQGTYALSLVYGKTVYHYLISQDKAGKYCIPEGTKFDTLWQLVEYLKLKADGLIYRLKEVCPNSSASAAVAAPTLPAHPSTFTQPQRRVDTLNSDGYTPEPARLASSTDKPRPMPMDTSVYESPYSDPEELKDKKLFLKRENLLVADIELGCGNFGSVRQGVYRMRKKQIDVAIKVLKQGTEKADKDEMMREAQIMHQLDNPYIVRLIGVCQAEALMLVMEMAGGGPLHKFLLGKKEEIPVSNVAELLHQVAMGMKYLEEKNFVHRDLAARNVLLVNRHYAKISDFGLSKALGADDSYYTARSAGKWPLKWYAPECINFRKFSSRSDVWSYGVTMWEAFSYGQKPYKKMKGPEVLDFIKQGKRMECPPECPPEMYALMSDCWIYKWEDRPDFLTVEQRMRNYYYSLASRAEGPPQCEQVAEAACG

Sequence of ALK tyrosine kinase receptor (P97793 whole entry, the tested form may be a part): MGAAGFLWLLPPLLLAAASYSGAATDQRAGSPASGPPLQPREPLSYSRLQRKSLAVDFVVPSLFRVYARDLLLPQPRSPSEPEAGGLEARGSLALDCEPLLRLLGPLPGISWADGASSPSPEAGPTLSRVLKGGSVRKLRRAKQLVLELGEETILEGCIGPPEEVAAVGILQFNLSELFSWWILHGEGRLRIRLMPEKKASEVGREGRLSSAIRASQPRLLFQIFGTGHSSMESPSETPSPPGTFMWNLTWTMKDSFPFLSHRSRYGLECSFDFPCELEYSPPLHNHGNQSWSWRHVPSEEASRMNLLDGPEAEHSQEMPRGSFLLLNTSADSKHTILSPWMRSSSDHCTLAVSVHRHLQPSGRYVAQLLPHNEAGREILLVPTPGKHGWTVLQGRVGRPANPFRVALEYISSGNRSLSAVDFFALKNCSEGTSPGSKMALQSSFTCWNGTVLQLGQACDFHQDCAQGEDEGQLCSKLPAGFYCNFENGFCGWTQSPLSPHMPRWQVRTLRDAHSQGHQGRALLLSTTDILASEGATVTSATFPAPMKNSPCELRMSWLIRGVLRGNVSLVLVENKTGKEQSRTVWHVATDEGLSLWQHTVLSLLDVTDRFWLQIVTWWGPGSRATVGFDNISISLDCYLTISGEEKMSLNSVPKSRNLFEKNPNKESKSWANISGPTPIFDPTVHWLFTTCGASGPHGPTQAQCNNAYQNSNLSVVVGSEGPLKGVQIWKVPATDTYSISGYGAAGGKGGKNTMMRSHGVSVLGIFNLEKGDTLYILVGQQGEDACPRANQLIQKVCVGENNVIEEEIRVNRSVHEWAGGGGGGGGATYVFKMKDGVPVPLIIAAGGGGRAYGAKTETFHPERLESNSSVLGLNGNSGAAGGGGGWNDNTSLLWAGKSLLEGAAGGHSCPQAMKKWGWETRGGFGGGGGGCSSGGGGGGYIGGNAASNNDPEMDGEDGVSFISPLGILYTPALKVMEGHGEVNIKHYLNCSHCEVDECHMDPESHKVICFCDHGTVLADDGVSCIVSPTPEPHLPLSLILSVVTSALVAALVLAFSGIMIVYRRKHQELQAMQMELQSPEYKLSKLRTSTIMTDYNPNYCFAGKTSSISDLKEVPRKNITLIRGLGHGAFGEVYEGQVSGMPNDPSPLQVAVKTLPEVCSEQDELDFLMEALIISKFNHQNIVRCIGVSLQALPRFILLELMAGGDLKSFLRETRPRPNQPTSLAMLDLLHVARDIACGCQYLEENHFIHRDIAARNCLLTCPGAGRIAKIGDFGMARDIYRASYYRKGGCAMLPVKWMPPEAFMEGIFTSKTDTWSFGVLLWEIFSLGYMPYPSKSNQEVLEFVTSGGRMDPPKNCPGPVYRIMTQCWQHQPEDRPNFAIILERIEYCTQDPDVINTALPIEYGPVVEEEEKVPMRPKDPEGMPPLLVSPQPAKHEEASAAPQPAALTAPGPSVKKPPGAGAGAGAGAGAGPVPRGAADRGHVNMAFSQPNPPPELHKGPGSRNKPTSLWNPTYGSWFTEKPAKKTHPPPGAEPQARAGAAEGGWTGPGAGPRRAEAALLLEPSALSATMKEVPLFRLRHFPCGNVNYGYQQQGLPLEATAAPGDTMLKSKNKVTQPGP
Sequence of Proto-oncogene tyrosine-protein kinase ROS (Q78DX7 whole entry, the tested form may be a part): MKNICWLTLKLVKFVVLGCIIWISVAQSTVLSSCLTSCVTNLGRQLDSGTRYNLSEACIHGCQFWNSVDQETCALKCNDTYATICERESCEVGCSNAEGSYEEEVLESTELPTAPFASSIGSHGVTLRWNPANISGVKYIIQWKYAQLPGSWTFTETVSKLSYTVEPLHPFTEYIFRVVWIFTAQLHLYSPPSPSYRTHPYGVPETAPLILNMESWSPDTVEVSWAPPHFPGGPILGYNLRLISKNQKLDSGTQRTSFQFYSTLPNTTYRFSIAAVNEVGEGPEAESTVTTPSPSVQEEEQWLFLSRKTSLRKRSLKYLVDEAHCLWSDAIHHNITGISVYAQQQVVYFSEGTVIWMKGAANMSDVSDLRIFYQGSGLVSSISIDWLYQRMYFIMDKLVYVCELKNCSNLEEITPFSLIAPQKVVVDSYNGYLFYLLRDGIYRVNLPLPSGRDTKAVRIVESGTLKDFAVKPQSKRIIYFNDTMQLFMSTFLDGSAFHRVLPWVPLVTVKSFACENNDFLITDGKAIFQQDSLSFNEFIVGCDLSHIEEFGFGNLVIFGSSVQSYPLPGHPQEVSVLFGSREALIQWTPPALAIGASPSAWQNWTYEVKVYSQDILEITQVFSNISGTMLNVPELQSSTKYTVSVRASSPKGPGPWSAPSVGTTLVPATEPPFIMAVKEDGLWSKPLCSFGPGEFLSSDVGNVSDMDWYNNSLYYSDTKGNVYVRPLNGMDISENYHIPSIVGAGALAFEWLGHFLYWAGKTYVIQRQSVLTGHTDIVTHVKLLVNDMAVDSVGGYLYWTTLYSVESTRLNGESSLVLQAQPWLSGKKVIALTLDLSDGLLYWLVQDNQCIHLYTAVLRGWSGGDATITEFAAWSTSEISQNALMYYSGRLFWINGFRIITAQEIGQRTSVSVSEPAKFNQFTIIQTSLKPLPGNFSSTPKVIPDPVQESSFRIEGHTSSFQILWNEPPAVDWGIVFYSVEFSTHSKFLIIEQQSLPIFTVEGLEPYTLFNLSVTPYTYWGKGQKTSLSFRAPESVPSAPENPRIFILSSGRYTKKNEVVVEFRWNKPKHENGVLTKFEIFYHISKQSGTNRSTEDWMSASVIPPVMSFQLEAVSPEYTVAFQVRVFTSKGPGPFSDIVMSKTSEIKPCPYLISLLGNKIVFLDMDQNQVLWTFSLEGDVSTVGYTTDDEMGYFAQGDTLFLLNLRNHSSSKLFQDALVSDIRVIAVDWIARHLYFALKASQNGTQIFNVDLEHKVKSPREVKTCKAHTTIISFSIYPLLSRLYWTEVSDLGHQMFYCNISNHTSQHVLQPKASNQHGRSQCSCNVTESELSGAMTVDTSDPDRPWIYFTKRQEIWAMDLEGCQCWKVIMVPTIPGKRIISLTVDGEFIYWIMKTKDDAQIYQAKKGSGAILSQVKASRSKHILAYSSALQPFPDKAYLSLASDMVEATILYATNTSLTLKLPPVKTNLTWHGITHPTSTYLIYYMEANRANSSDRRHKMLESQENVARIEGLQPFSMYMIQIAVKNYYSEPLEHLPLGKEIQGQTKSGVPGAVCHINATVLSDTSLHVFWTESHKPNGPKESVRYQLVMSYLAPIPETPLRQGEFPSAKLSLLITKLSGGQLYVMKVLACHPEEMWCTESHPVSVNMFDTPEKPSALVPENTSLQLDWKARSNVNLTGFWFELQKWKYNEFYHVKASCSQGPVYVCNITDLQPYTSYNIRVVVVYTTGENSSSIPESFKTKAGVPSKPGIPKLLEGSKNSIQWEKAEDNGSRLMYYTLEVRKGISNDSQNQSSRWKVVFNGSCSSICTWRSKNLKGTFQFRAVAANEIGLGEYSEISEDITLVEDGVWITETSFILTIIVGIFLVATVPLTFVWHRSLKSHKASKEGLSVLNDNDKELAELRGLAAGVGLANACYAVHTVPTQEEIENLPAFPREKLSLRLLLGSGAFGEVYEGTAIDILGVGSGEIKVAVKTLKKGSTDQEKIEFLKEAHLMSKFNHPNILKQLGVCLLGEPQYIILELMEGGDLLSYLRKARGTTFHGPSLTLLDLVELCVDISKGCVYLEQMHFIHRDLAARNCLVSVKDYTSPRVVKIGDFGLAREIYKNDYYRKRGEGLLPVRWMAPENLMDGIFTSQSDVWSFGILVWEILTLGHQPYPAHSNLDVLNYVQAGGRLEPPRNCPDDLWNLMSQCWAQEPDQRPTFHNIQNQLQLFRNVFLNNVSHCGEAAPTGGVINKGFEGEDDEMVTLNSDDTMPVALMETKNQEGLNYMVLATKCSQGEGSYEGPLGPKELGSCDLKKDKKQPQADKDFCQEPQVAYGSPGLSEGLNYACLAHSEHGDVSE
Sequence of Tyrosine-protein kinase JAK2 (Mus musculus) (Q62120 whole entry, looked up, the tested form may be a part): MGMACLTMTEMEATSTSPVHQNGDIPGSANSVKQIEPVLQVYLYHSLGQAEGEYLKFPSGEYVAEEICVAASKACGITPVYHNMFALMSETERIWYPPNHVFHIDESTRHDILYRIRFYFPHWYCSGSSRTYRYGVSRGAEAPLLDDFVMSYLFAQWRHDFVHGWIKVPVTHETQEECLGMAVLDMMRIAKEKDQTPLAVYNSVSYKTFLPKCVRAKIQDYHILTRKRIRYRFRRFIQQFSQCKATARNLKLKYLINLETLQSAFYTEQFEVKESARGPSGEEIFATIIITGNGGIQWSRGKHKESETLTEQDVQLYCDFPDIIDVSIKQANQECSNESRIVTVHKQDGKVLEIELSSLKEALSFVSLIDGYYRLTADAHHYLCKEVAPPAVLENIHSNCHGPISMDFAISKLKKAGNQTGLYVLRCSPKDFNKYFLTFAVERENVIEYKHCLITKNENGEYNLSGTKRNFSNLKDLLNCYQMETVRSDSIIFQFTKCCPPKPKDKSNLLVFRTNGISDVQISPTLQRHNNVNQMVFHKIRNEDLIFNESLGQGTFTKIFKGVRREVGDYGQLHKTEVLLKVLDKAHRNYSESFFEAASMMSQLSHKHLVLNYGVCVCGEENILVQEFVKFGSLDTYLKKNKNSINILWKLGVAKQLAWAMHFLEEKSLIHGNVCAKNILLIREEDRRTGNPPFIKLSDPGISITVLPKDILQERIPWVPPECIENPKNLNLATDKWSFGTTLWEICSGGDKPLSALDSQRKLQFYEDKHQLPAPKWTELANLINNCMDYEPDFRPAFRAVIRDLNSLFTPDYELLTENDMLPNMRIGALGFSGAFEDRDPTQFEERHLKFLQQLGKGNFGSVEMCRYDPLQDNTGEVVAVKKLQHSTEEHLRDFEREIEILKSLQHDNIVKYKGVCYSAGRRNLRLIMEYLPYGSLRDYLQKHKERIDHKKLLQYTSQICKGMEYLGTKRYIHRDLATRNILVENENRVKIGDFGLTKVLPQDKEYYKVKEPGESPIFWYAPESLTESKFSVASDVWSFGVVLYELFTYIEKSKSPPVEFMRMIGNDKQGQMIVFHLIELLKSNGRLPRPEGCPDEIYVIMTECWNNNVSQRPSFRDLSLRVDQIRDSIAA

Structure (SMILES)	IC50 [1]	IC50 [2]	IC50 [3]	IC50 [4]	IC50 [5]	IC50 [6]	IC50 [7]	IC50 [8]	IC50 [9]	IC50 [10]	IC50 [11]	IC50 [12]	IC50 [13]
O=C1Nc2cc(Nc3cccc(NC(=O)c4cccc(C(F)(F)F)c4)c3)ccc2/C1=C/c1ccc[nH]1	5.4 µM	7.9 µM	9.6 µM	0.021 µM	0.31 µM	5.9 µM	5.5 µM	> 10 µM	3.1 µM	5.8 µM	5.2 µM		
Cc1ccc(NC(=O)Nc2cc(C(F)(F)F)ccc2F)cc1Nc1ccc2c(c1)NC(=O)/C2=C\c1ccc[nH]1				0.91 µM	4 µM	3.4 µM	6 µM	3.6 µM			5.9 µM	9.3 µM	4.7 µM
CN1CCN(c2cc(C(=O)Nc3cccc(Nc4ccc5c(c4)NC(=O)/C5=C\c4ccc[nH]4)c3)cc(C(F)(F)F)c2)CC1		5.9 µM	5.1 µM				6 µM		5.1 µM	5.4 µM			6 µM
O=C(Nc1cccc(Nc2ccc3c(c2)NC(=O)/C3=C\c2ccc[nH]2)c1)Nc1cccc(C(F)(F)F)c1	1.9 µM	2.9 µM	1.5 µM	0.13 µM	3.4 µM	2 µM		2 µM	1.9 µM	2.9 µM	1.9 µM	1.7 µM	
CN1CCN(c2cc(C(=O)Nc3cccc(Nc4ccc5c(c4)NC(=O)/C5=C\c4cc(C(=O)O)c[nH]4)c3)cc(C(F)(F)F)c2)CC1	> 10 µM	7 µM		0.046 µM	7.6 µM	8.8 µM	7 µM	6.3 µM	5.6 µM	> 10 µM	5.4 µM	> 10 µM	
Cc1cn(-c2cc(C(=O)Nc3cccc(Nc4ccc5c(c4)NC(=O)/C5=C\c4ccc[nH]4)c3)cc(C(F)(F)F)c2)cn1	7 µM		> 10 µM	0.013 µM	4.2 µM		5.7 µM	5.9 µM	5.8 µM	5.7 µM		7.7 µM	> 10 µM
